In ChEMBL document CHEMBL4673290, “Diazaspirononane Nonsaccharide Inhibitors of O-GlcNAcase (OGA) for the Treatment of Neurodegenerative Disorders” (J Med Chem, 2020):
≈ marks a conversion by molar mass, not a printed value.

What was measured:
[1] = biological target: Protein O-GlcNAcase (Homo sapiens, UniProt O60502); assay: Inhibition of OGA in HEK293 cells induced with human Tau […] mutant assessed as increase in O-GlcNAcylated protein levels measured after 6 hrs by Hoechst 33342 dye based fluorescence analysis; type: cell-based
Protein O-GlcNAcase, sequence (O60502 whole entry, looked up, stated change not applied): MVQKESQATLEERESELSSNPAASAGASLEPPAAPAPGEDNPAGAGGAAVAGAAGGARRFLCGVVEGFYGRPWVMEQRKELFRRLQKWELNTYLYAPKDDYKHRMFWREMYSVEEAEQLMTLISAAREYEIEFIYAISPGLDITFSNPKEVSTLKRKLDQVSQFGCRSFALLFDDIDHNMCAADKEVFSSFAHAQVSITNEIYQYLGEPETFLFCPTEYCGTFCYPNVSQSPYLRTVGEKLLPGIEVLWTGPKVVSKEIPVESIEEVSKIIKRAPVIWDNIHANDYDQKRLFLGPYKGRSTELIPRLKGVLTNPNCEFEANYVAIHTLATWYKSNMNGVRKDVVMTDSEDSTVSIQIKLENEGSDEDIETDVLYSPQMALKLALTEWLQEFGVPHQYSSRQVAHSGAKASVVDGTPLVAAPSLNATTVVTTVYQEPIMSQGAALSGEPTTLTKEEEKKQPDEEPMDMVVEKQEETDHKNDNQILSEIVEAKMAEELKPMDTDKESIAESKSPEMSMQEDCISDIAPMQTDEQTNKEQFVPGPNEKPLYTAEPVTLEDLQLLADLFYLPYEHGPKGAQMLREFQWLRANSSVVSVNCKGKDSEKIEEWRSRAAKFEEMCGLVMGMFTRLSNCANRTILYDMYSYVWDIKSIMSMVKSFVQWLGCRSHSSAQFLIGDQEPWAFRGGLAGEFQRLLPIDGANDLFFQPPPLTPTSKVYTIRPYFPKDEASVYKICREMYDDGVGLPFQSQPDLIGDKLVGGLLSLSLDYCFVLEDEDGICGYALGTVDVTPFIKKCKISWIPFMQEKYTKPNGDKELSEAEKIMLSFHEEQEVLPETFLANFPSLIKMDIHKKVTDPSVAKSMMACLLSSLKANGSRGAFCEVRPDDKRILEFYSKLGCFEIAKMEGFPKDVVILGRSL
Method in brief: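 Janssen HEK293 line inducible for P301L human Tau 2N4R, seeded two days before at 4000 cells/well in low-glucose assay medium. Compound exposure 6 h with 0.2% DMSO. Cells fixed with 4% PFA, permeabilized, then stained with CTD110.6 anti-O-GlcNAc (1/1000, 4 °C overnight) and a fluorescent secondary. Readout was 488 nm intensity over nine fields; Hoechst nuclei counted. Thiamet-G 200 μM defined maximum. IC50 by nonlinear regression.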

[2] = Inhibition of human recombinant full-length OGA transcript variant 1 expressed in HEK293T cells using FM-GlcNAc as substrate preincubated for 60 mins followed by addition of substrate and measured after 6 hrs by fluorescence assay
Method in brief: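 Full-length human OGA, 2 nM, preincubated with compound for 60 min at room temperature. FM-GlcNAc substrate at 100 μM final, in 200 mM citrate/phosphate pH 7.2 with 0.005% Tween-20 and ≤1% DMSO. Run 6 h at room temperature, stopped with 500 mM carbonate pH 11.0. Fluorescence read at 485/538 nm. IC50 and Hill coefficient from least-squares fit, normalised to no-inhibitor and saturating reference controls.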

[3] = in vitro; conditions: mouse, liver microsomes, CLH
[4] = tested on: P-gp (MDR1); assay: Efflux ratio of apparent permeability across basolateral to apical over apical to basolateral side in MDCK2-MDR1 cells at 5 uM measured after 120 mins in absence of P-gp inhibitor GF120918 by LC-MS/MS analysis; conditions: dog, MDCK-MDR1
[5] = in vitro; conditions: human, liver microsomes, CLH
[6] = Inhibition of clostridium perfringens OGA using FM-GlcNAc as substrate preincubated for 60 mins followed by addition of substrate and measured after 6 hrs by fluorescence assay
[7] = AUC (0 to last) in male CD1 mouse at 30 mg/kg, po compound dissolved in water measured after 24 hrs by LC-MS/MS analysis; type: ADME, organism-based; parameters: route oral, time 24 hrs, dose 30 mg/kg; conditions: in vivo
Method in brief: (§1)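 Three male CD1 mice per arm; oral solution in water adjusted to about pH 4. Blood taken at 0.5, 1, 2, 4, 7 and 24 h. Plasma protein-precipitated with acetonitrile and the supernatant quantified by qualified LC-MS/MS.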

[8] = Clearance in male CD1 mouse at 1 mg/kg, iv compound dissolved in saline measured after 24 hrs by LC-MS/MS analysis; type: ADME, organism-based; conditions: in vivo
Method in brief: (§2)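 Single 1 mg/kg iv dose in 0.9% saline to three male CD1 mice. Blood sampled at 0.117, 0.333, 1, 2, 4, 7 and 24 h. Plasma prepared by acetonitrile protein precipitation and analysed by qualified LC-MS/MS.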

[9] = Volume of distribution at steady state in male CD1 mouse at 1 mg/kg, iv compound dissolved in saline measured after 24 hrs by LC-MS/MS analysis; type: ADME, organism-based; conditions: in vivo, read-out: Vdss; method in brief: as §2
[10] = Oral bioavailability in male CD1 mouse at 30 mg/kg, compound dissolved in water measured after 24 hrs by LC-MS/MS analysis; type: ADME, organism-based; conditions: in vivo
Method in brief: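 Male CD1 mice, three per arm: 1 mg/kg iv in 0.9% saline and 30 mg/kg po as a solution in water adjusted to about pH 4. Serial blood to 24 h. Plasma levels measured by LC-MS/MS after acetonitrile precipitation. Bioavailability derived from iv and po exposure.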

[11] = Cmax in male CD1 mouse at 30 mg/kg, po compound dissolved in water measured after 24 hrs by LC-MS/MS analysis; type: ADME, organism-based; parameters: route oral, dose 30 mg/kg, time 24 hrs; conditions: in vivo; method in brief: as §1
[12] = Kinetic solubility of compound at pH 2; type: physicochemical; conditions: buffer, read-out: Kinetic_solubility
[13] = Kinetic solubility of compound at pH 7.4; type: physicochemical; conditions: buffer, read-out: Kinetic_solubility
[14] = Dissociation constant, pKa of the compound; type: physicochemical

Row | SMILES | IC50 [1] | IC50 [2] | further results
1 | Cc1cc(N2CCC3(CCNC3)C2)n2ncnc2n1 (racemic) | > 10000 nM | 3240 nM | 
2 | CC(=O)Nc1ncc(CN2CCC3(CCN(c4cc(C)n5ccnc5n4)C3)C2)s1 (racemic) | 437 nM | 1 nM | microsomal CLint at 1 h, 1 µM [3]: 16 µL/min/mg; efflux ratio at 2 h, 5 µM [4]: 1.2; microsomal CLint at 1 h, 1 µM [5]: < 8 µL/min/mg
3 | Cc1cc(N2CCC3(CCN(Cc4ccc5sc(C)nc5c4)C3)C2)n2ncnc2n1 (racemic) | > 1000 nM | 22 nM | 
4 | CC(=O)Nc1ncc(CN2CCC3(CCC(c4cc(C)nc(C)c4)C3)C2)s1 (configuration not stated) | 214 nM | 66 nM | 
5 | CC(=O)Nc1ncc(CN2CC[C@]3(C2)C[C@H](Oc2cc(C)nc(C)c2)C3)s1 |  | 1000 nM | 
6 | CC(=O)Nc1ncc(CN2CC[C@]3(C2)C[C@@H](Oc2cc(C)nc(C)c2)C3)s1 |  | 550 nM | 
7 | CC(=O)Nc1ncc(CN2CCC3(CCN(c4cc(C)nc5ncnn45)C3)C2)s1 (configuration not stated) | 575 nM | 4 nM | IC50 [6]: 290 nM; microsomal CLint at 1 h, 1 µM [3]: < 13 µL/min/mg; efflux ratio at 2 h, 5 µM [4]: 13.5; microsomal CLint at 1 h, 1 µM [5]: < 8 µL/min/mg
8 | COc1cc(N2CCC3(CCN(Cc4cnc(NC(C)=O)s4)C3)C2)cc(C)n1 (racemic) | 56 nM | 6 nM | microsomal CLint at 1 h, 1 µM [3]: 12 µL/min/mg; efflux ratio at 2 h, 5 µM [4]: 27.7; microsomal CLint at 1 h, 1 µM [5]: < 8 µL/min/mg
9 | CC(=O)Nc1ncc(CN2CC3(CCN(c4cc(C)nc5ncnn45)C3)C2)s1 | 10000 nM | 34 nM | IC50 [6]: 3300 nM
10 | CC(=O)Nc1ncc(CN2CCC3(CCN(c4cc(C)nc5ccccc45)C3)C2)s1 (single isomer, unassigned; (-)) | 263 nM | 25 nM | 
11 | CC(=O)Nc1ncc(CN2CC[C@]3(C[C@H](Oc4cc(C)nc(C)c4)CO3)C2)s1 (racemic) | 537 nM | 30 nM | 
12 | CC(=O)Nc1ncc(CN2CC[C@]3(C2)C[C@@H](Cc2cc(C)nc(C)c2)C3)s1 | 295 nM | 209 nM | 
13 | CC(=O)Nc1ncc(CN2CCC3(CCN(c4cc(C)nc5ccccc45)C3)C2)s1 (single isomer, unassigned; (+)) | 17 nM | 5 nM | microsomal CLint at 1 h, 1 µM [3]: 15 µL/min/mg; AUC(0-t) at 24 h [7]: 1940 ng·h/mL; clearance [8]: 55.8 mL/min/kg; Vd [9]: 17.8 L/kg; bioavailability [10]: 23.1%; Cmax [11]: 331 ng/mL; microsomal CLint at 1 h, 1 µM [5]: < 8 µL/min/mg
14 | CC(=O)Nc1ncc(CN2CCC3(CCN(c4cc(C)nc5ccccc45)C3)C2)s1 (racemic) | 39 nM | 9 nM | solubility kinetic [12]: 87 µM (≈ 36.7 µg/mL); solubility kinetic [13]: 71 µM (≈ 29.9 µg/mL)
15 | CC(=O)Nc1ncc(CN2CCC3(CCN(c4cc(C)nc(C)n4)C3)C2)s1 (racemic) | 170 nM | 13 nM | 
16 | Cc1cc(N2CCC3(CCN(Cc4ccc5c(c4)OCO5)C3)C2)n2ncnc2n1 (configuration not stated) | > 1000 nM | 129 nM | 
17 | CC(=O)Nc1ncc(CN2CCC3(CCC(Cc4cc(C)nc(C)c4)C3)C2)s1 (configuration not stated) | 537 nM | 309 nM | 
18 | CC(=O)Nc1ncc(CN2CCC3(CC(COc4cc(C)nc(C)c4)C3)C2)s1 (racemic) |  | 316 nM | 
19 | Cc1cc(N2CCC3(CCN(Cc4ccc5nccnc5c4)C3)C2)n2ncnc2n1 (racemic) | > 10000 nM | 74 nM | 
20 | CC(=O)Nc1ncc(CN2CCC3(C2)CN(c2cc(C)nc4ncnn24)C3)s1 | 9330 nM | 41 nM | 
21 | CC(=O)Nc1ncc(CN2CCC3(CC(c4cc(C)nc(C)c4)CO3)C2)s1 (configuration not stated) | 603 nM | 21 nM | 
22 | CC(=O)Nc1ncc(CN2CCC3(CCN(c4cc(C)nc(C)c4)C3)C2)s1 (racemic) | 141 nM | 6 nM | microsomal CLint at 1 h, 1 µM [3]: < 8 µL/min/mg; pKa [14]: 10.4; efflux ratio at 2 h, 5 µM [4]: 1.6; microsomal CLint at 1 h, 1 µM [5]: < 8 µL/min/mg
23 | CC(=O)Nc1ncc(CN2CC[C@]3(C[C@@H](Oc4cc(C)nc(C)c4)CO3)C2)s1 (racemic) |  | 209 nM | 
24 | CC(=O)Nc1ncc(CN2CCC3(CCC(COc4cc(C)nc(C)c4)C3)C2)s1 (configuration not stated) | 501 nM | 135 nM | 
25 | CC(=O)Nc1ncc(CN2CC[C@]3(C2)C[C@H](Cc2cc(C)nc(C)c2)C3)s1 | 240 nM | 204 nM | 
26 | CC(=O)Nc1ncc(CN2CCC3(CCN(c4cc(C)nc(C(F)(F)F)c4)C3)C2)s1 (racemic) | 380 nM | 19 nM | microsomal CLint at 1 h, 1 µM [3]: 55 µL/min/mg; efflux ratio at 2 h, 5 µM [4]: 32.2; microsomal CLint at 1 h, 1 µM [5]: 46 µL/min/mg
27 | CC(=O)Nc1ncc(CN2CCC3(CC(c4cc(C)nc(C)c4)C3)C2)s1 (racemic) | 182 nM | 36 nM | 
28 | CC(=O)Nc1ncc(CN2CCC3(CCN(c4cc(C)cc(C)n4)C3)C2)s1 (racemic) | 46 nM | 4 nM | microsomal CLint at 1 h, 1 µM [3]: 264 µL/min/mg; efflux ratio at 2 h, 5 µM [4]: 24.8; microsomal CLint at 1 h, 1 µM [5]: 101 µL/min/mg
